Data taken from ChEMBL document CHEMBL3588757, “Structure-based design, synthesis and biological testing of piperazine-linked bis-epipodophyllotoxin etoposide analogs” (Bioorg Med Chem, 2015).

Tests used:
[1] = molecular target: DNA topoisomerase 2-alpha (Homo sapiens) (UniProt P11388); assay: Inhibition of full-length human recombinant topoisomerase 2-alpha mediated relaxation and cleavage of supercoiled pBR322 plasmid DNA to linear DNA by ethidium bromide staining based gel electrophoresis assay
In short: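 Recombinant full-length human topoisomerase IIα with supercoiled pBR322 DNA at 37 °C. Components mixed on ice before drug addition. Complexes trapped with SDS; products run on ethidium bromide gels. Linear DNA identified against a HindIII-linearized marker; repeated on three days.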

[2] = system: SK-MEL-5; assay: Cytotoxicity against human SK-MEL-5 cells assessed as cell growth at 50 uM by SRB assay; type: functional; settings: read-out: Activity
[3] = system: CAKI-1; assay: Cytotoxicity against human Caki1 cells assessed as cell growth at 50 uM by SRB assay; type: functional; settings: read-out: Activity
[4] = system: RPMI-8226; assay: Cytotoxicity against human RPMI8226 cells by SRB assay; type: functional
In short: (§1)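 NCI-60 panel screen; 5-dose testing giving GI50 per cell line, plus a single 10 µM one-dose test. Method details not given beyond the NCI screen.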

[5] = system: SR; assay: Cytotoxicity against human SR cells by SRB assay; type: functional; in short: as §1
[6] = system: SNB-19; assay: Cytotoxicity against human SNB19 cells by SRB assay; type: functional; in short: as §1
[7] = system: IGROV-1; assay: Cytotoxicity against human IGROV1 cells by SRB assay; type: functional; in short: as §1
[8] = system: OVCAR-5; assay: Cytotoxicity against human OVCAR5 cells by SRB assay; type: functional; in short: as §1
[9] = Cytotoxicity against human NCI-ADR-RES cells by SRB assay; type: functional; in short: as §1
[10] = system: SN12C; assay: Cytotoxicity against human SN12C cells by SRB assay; type: functional; in short: as §1
[11] = system: TK-10; assay: Cytotoxicity against human TK10 cells by SRB assay; type: functional; in short: as §1
[12] = system: MOLT-4; assay: Cytotoxicity against human MOLT4 cells assessed as cell growth at 0.005 uM by SRB assay; type: functional; settings: read-out: Activity
[13] = system: A549; assay: Cytotoxicity against human A549/ATCC cells assessed as cell growth at 0.005 uM by SRB assay; type: functional; settings: read-out: Activity
[14] = system: HOP-92; assay: Cytotoxicity against human HOP92 cells assessed as cell growth at 0.005 uM by SRB assay; type: functional; settings: read-out: Activity
In short: (§2)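 Measured in the NCI-60 human tumour cell line panel using five-dose testing. Growth was recorded at each dose for each cell line, and a GI50 was derived for each line.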

[15] = system: NCI-H226; assay: Cytotoxicity against human NCI-H226 cells assessed as cell growth at 0.005 uM by SRB assay; type: functional; settings: read-out: Activity
[16] = system: COLO 205; assay: Cytotoxicity against human COLO205 cells assessed as cell growth at 0.005 uM by SRB assay; type: functional; settings: read-out: Activity
[17] = system: HCC 2998; assay: Cytotoxicity against human HCC2998 cells assessed as cell growth at 0.005 uM by SRB assay; type: functional; settings: read-out: Activity; in short: as §2
[18] = system: SNB-19; assay: Cytotoxicity against human SNB19 cells assessed as cell growth at 0.005 uM by SRB assay; type: functional; settings: read-out: Activity
[19] = system: OVCAR-5; assay: Cytotoxicity against human OVCAR5 cells assessed as cell growth at 0.005 uM by SRB assay; type: functional; settings: read-out: Activity
[20] = system: OVCAR-8; assay: Cytotoxicity against human OVCAR8 cells assessed as cell growth at 0.005 uM by SRB assay; type: functional; settings: read-out: Activity
[21] = system: 786-0; assay: Cytotoxicity against human 786-0 cells assessed as cell growth at 0.005 uM by SRB assay; type: functional; settings: read-out: Activity
[22] = system: CAKI-1; assay: Cytotoxicity against human Caki1 cells assessed as cell growth at 0.005 uM by SRB assay; type: functional; settings: read-out: Activity
[23] = system: SN12C; assay: Cytotoxicity against human SN12C cells assessed as cell growth at 0.005 uM by SRB assay; type: functional; settings: read-out: Activity
[24] = system: MCF7; assay: Cytotoxicity against human MCF7 cells assessed as cell growth at 0.005 uM by SRB assay; type: functional; settings: read-out: Activity
[25] = system: M14; assay: Cytotoxicity against human M14 cells assessed as cell growth at 0.05 uM by SRB assay; type: functional; settings: read-out: Activity
[26] = system: SK-MEL-2; assay: Cytotoxicity against human SK-MEL-2 cells assessed as cell growth at 0.05 uM by SRB assay; type: functional; settings: read-out: Activity
[27] = system: ACHN; assay: Cytotoxicity against human ACHN cells assessed as cell growth at 0.05 uM by SRB assay; type: functional; settings: read-out: Activity
[28] = system: MDA-MB-468; assay: Cytotoxicity against human MDA-MB-468 cells assessed as cell growth at 0.05 uM by SRB assay; type: functional; settings: read-out: Activity
[29] = system: A549; assay: Cytotoxicity against human A549/ATCC cells assessed as cell growth at 0.5 uM by SRB assay; type: functional; settings: read-out: Activity
[30] = system: NCI-H226; assay: Cytotoxicity against human NCI-H226 cells assessed as cell growth at 0.5 uM by SRB assay; type: functional; settings: read-out: Activity
[31] = system: NCI-H522; assay: Cytotoxicity against human NCI-H522 cells assessed as cell growth at 0.5 uM by SRB assay; type: functional; settings: read-out: Activity
[32] = system: OVCAR-8; assay: Cytotoxicity against human OVCAR8 cells assessed as cell growth at 0.5 uM by SRB assay; type: functional; settings: read-out: Activity
[33] = Cytotoxicity against human NCI-ADR-RES cells assessed as cell growth at 0.5 uM by SRB assay; type: functional; settings: read-out: Activity
[34] = system: CAKI-1; assay: Cytotoxicity against human Caki1 cells assessed as cell growth at 0.5 uM by SRB assay; type: functional; settings: read-out: Activity
[35] = system: T47D; assay: Cytotoxicity against human T47D cells assessed as cell growth at 0.5 uM by SRB assay; type: functional; settings: read-out: Activity
[36] = system: 786-0; assay: Cytotoxicity against human 786-0 cells assessed as cell growth at 5 uM by SRB assay; type: functional; settings: read-out: Activity
[37] = system: UO-31; assay: Cytotoxicity against human UO31 cells assessed as cell growth at 5 uM by SRB assay; type: functional; settings: read-out: Activity
[38] = system: DU-145; assay: Cytotoxicity against human DU145 cells assessed as cell growth at 5 uM by SRB assay; type: functional; settings: read-out: Activity; in short: as §2
[39] = Cytotoxicity against human Hs578T cells assessed as cell growth at 5 uM by SRB assay; type: functional; settings: Hs-578T, read-out: Activity; in short: as §2
[40] = read-out: LC50 (the source's name)
[41] = read-out: pLC50 (the source's name) (converted)

Sequence of DNA topoisomerase 2-alpha (Homo sapiens) (P11388 whole entry): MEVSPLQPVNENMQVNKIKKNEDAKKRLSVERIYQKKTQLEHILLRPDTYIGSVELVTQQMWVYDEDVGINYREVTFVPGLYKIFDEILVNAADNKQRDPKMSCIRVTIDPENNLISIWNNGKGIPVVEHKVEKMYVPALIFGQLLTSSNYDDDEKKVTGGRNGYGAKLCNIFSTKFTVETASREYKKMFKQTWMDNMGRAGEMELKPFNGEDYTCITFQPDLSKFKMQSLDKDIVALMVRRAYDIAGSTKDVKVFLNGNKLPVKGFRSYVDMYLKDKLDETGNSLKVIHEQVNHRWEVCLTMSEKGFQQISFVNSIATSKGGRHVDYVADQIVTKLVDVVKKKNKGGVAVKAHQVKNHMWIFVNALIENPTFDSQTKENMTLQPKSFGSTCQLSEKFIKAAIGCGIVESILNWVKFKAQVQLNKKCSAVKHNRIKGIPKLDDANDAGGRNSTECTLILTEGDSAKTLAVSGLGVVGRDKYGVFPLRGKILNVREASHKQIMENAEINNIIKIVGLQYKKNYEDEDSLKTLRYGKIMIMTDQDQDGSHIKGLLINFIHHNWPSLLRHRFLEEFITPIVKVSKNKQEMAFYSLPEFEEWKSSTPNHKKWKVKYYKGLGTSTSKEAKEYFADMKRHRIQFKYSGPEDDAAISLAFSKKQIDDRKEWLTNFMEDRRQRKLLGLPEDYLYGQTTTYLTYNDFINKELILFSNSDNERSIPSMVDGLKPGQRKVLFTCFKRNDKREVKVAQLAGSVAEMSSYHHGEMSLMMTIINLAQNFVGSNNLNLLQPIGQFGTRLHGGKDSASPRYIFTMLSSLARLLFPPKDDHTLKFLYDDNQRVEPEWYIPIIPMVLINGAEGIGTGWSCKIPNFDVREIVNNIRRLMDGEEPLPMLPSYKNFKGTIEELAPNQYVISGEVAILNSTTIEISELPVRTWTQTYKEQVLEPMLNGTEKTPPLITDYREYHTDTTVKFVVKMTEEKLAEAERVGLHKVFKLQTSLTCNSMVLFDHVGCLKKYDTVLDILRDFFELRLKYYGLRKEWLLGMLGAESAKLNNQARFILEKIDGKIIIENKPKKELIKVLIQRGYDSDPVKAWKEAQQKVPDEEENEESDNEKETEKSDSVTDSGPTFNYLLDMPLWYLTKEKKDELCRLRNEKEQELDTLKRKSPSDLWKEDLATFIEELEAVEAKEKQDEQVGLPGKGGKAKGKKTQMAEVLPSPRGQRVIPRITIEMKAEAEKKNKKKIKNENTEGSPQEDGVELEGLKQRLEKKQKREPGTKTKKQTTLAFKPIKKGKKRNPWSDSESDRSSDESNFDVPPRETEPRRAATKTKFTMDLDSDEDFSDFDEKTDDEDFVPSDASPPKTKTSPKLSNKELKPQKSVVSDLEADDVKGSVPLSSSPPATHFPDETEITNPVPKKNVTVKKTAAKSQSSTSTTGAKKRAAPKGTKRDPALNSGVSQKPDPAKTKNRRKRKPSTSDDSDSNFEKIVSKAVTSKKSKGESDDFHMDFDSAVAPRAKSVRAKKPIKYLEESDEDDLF

COc1cc([C@@H]2c3cc4c(cc3[C@@H](NC(=O)CN3CCN(CCCCCCN5CCN(CC(=O)N[C@@H]6c7cc8c(cc7[C@@H](c7cc(OC)c(O)c(OC)c7)[C@H]7C(=O)OC[C@@H]76)OCO8)CC5)CC3)[C@H]3COC(=O)[C@H]23)OCO4)cc(OC)c1O
Effect on topoisomerase 2-alpha DNA cleavage (qualitative) [1]: Dose-dependent effect | growth at 50 µM [2]: 9% | growth at 50 µM [3]: 57% | GI50 ([4]; read-out: GI50): 0.89 µM | CC50 [4, 40]: > 50 µM | TGI ([4]; read-out: TGI): 4.9 µM | GI50 ([4]; read-out: pGI50 (converted)): 0.891 µM | CC50 [4, 41]: > 50.1 µM | TGI ([4]; read-out: pTGI (converted)): 4.9 µM | GI50 ([5]; read-out: GI50): 0.106 µM | CC50 [5, 40]: > 50 µM | TGI ([5]; read-out: TGI): > 50 µM | GI50 ([5]; read-out: pGI50 (converted)): 0.105 µM | CC50 [5, 41]: > 50.1 µM | TGI ([5]; read-out: pTGI (converted)): > 50.1 µM | GI50 ([6]; read-out: GI50): 1.03 µM | CC50 [6, 40]: > 50 µM | TGI ([6]; read-out: TGI): > 50 µM | GI50 ([6]; read-out: pGI50 (converted)): 1.02 µM | CC50 [6, 41]: > 50.1 µM | TGI ([6]; read-out: pTGI (converted)): > 50.1 µM | GI50 ([7]; read-out: GI50): 40 µM | CC50 [7, 40]: > 50 µM | TGI ([7]; read-out: TGI): > 50 µM | GI50 ([7]; read-out: pGI50 (converted)): 39.8 µM | CC50 [7, 41]: > 50.1 µM | TGI ([7]; read-out: pTGI (converted)): > 50.1 µM | GI50 ([8]; read-out: GI50): 7.24 µM | CC50 [8, 40]: > 50 µM | TGI ([8]; read-out: TGI): > 50 µM | GI50 ([8]; read-out: pGI50 (converted)): 7.24 µM | CC50 [8, 41]: > 50.1 µM | TGI ([8]; read-out: pTGI (converted)): > 50.1 µM | GI50 ([9]; read-out: GI50): > 50 µM | CC50 [9, 40]: > 50 µM | TGI ([9]; read-out: TGI): > 50 µM | GI50 ([9]; read-out: pGI50 (converted)): > 50.1 µM | CC50 [9, 41]: > 50.1 µM | TGI ([9]; read-out: pTGI): > 50.1 µM | GI50 ([10]; read-out: GI50): 1.31 µM | CC50 [10, 40]: > 50 µM | TGI ([10]; read-out: TGI): > 50 µM | GI50 ([10]; read-out: pGI50 (converted)): 1.32 µM | CC50 [10, 41]: > 50.1 µM | TGI ([10]; read-out: pTGI (converted)): > 50.1 µM | GI50 ([11]; read-out: GI50): > 50 µM | CC50 [11, 40]: > 50 µM | TGI ([11]; read-out: TGI): > 50 µM | GI50 ([11]; read-out: pGI50 (converted)): > 50.1 µM | CC50 [11, 41]: > 50.1 µM | TGI ([11]; read-out: pTGI (converted)): > 50.1 µM | growth at 0.005 µM [12]: 108% | growth at 0.005 µM [13]: 99% | growth at 0.005 µM [14]: 88% | growth at 0.005 µM [15]: 92% | growth at 0.005 µM [16]: 101% | growth at 0.005 µM [17]: 104% | growth at 0.005 µM [18]: 97% | growth at 0.005 µM [19]: 93% | growth at 0.005 µM [20]: 110% | growth at 0.005 µM [21]: 89% | growth at 0.005 µM [22]: 89% | growth at 0.005 µM [23]: 96% | growth at 0.005 µM [24]: 80% | growth at 0.05 µM [25]: 94% | growth at 0.05 µM [26]: 100% | growth at 0.05 µM [27]: 98% | growth at 0.05 µM [28]: 89% | growth at 0.5 µM [29]: 56% | growth at 0.5 µM [30]: 73% | growth at 0.5 µM [31]: 75% | growth at 0.5 µM [32]: 111% | growth at 0.5 µM [33]: 106% | growth at 0.5 µM [34]: 88% | growth at 0.5 µM [35]: 79% | growth at 5 µM [36]: 40% | growth at 5 µM [37]: 89% | growth at 5 µM [38]: 14% | growth at 5 µM [39]: 64%
